Laboratory results as given in ChEMBL document CHEMBL4406803, “A- and D-Ring Structural Modifications of an Androsterone Derivative Inhibiting 17β-Hydroxysteroid Dehydrogenase Type 3: Chemical Synthesis and Structure-Activity Relationships” (J Med Chem, 2019).

Legend:
[1] = target: T1, 17-beta-hydroxysteroid dehydrogenase type 3 (Homo sapiens) (UniProt P37058); test: Inhibition of 17beta-HSD3 (unknown origin) expressed in human LNCAP cells assessed as reduction in [14C]-testosterone formation from [14C]-4-androstene-3,17-dione at 1 uM measured after 1 hr relative to control; assay type: cell-based
T1 sequence (whole entry): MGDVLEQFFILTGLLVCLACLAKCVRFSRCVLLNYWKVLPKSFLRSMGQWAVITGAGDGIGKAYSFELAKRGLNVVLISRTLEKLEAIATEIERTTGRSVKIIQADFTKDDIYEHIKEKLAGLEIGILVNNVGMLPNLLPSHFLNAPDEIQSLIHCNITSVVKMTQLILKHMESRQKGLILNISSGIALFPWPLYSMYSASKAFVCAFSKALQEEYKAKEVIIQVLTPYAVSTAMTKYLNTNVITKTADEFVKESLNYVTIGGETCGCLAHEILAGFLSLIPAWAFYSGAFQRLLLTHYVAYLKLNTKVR
Outline: (§1)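 LNCaP cells stably transfected with 17β-HSD3 were plated at 10,000 per well in hygromycin-free medium and grown 2 days. They were then given 15 nM [14C]-4-androstenedione plus inhibitor at 0.1, 0.5 or 1.0 µM (0.05% DMSO final) for 1 h. Steroids were ether-extracted, separated by TLC and quantified by radioimaging. Results are % inhibition of conversion to T.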

LAPC4 [2] = test: Androgenic activity in human LAPC4 cells expressing androgen receptor assessed as effect on cell proliferation at 0.1 uM supplemented with fresh medium containing compounds every 3 days for 7 days by MTS assay (reference value: 100%); assay type: ADME, cell-based; settings: lapc4, 168 h
Outline: (§2)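 Androgen-dependent LAPC-4 cells were seeded at 5,000 per well in IMDM with 5% dextran-coated charcoal-treated FBS and pre-incubated 24 h at 37 °C, 5% CO2. Compounds were added from DMSO stock at 0.1, 0.5 and 1.0 µM, with 0.05% DMSO in controls. Incubation lasted 7 days, with a medium change at day 3. Growth was read by MTS (4 h, 490 nm) as % of untreated control (100%), in triplicate.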

LAPC4 [3] = test: Androgenic activity in human LAPC4 cells expressing androgen receptor assessed as effect on cell proliferation at 0.5 uM supplemented with fresh medium containing compounds every 3 days for 7 days by MTS assay (reference value: 100%); assay type: ADME, cell-based; settings: lapc4, 168 h; outline: as §2
LAPC4 [4] = test: Androgenic activity in human LAPC4 cells expressing androgen receptor assessed as effect on cell proliferation at 1 uM supplemented with fresh medium containing compounds every 3 days for 7 days by MTS assay (reference value: 100%); assay type: ADME, cell-based; settings: lapc4, 168 h; outline: as §2
[5] = target: T1, 17-beta-hydroxysteroid dehydrogenase type 3 (Homo sapiens); test: Inhibition of 17beta-HSD3 (unknown origin) expressed in human LNCAP cells assessed as reduction in [14C]-testosterone formation from [14C]-4-androstene-3,17-dione at 0.5 uM measured after 1 hr relative to control; assay type: cell-based; outline: as §1
[6] = target: T1, 17-beta-hydroxysteroid dehydrogenase type 3 (Homo sapiens); test: Inhibition of 17beta-HSD3 (unknown origin) expressed in human LNCAP cells assessed as reduction in [14C]-testosterone formation from [14C]-4-androstene-3,17-dione at 0.1 uM measured after 1 hr relative to control; assay type: cell-based; outline: as §1
[7] = target: T2, 17-beta-hydroxysteroid dehydrogenase type 3 (Homo sapiens, UniProt P37058); test: Inhibition of 17beta-HSD3 (unknown origin) expressed in human LNCAP cells assessed as reduction in [14C]-testosterone formation from [14C]-4-androstene-3,17-dione measured after 1 hr; assay type: cell-based
T2 sequence (P37058 whole entry): T1 sequence (whole entry)
Outline: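 Transfected LNCaP[17β-HSD3] cells were incubated 1 h with 15 nM [14C]-4-androstenedione and inhibitor at seven concentrations (0.001–5.0 µM; 0.05% DMSO). [14C]-T formation was measured by TLC and radioimaging. IC50 was obtained by curve fitting, averaging two independent experiments in triplicate.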

[8] = Stability of the compound in human liver S9 fraction at 10 uM measured after 1 hr by NADPH by HPLC-MS analysis; assay type: ADME, subcellular; settings: s9, 1 h
Outline: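 Substrate (10 µM) was incubated 1 h at 37 °C with 40 µg human liver S9 fraction in 50 mM Tris with 10 mM MgCl2, with or without 10 mM NADPH. The reaction was stopped with MeOH. Remaining parent was measured by HPLC-MS (UV 190 nm) as the AUC ratio with/without NADPH ×100. Values are the mean ± SD of four independent experiments.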

LAPC4 [9] = test: Antiproliferative activity against human LAPC4 cells expressing androgen receptor assessed as inhibition of cell proliferation at 0.1 uM supplemented with fresh medium containing compounds every 3 days for 7 days by MTS assay relative to control; assay type: functional; outline: as §2
PC-3 [10] = test: Antiproliferative activity against AR-deficient human PC3 cells assessed as reduction in cell proliferation at 1 uM measured after 3 days by MTS assay relative to control; assay type: functional; parameters: scale not given: the % may be the effect or the level left
Outline: (§3)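 Androgen-independent PC-3 cells were plated at 3,000 per well in triplicate in RPMI-1640 with 10% FBS. Compounds were added at 0.1, 0.5 and 1.0 µM from DMSO stock, with 0.05% DMSO in controls, and incubated 3 days. Growth was read by MTS (4 h, 490 nm) and expressed as % of non-treated control (100%).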

LAPC4 [11] = test: Antiproliferative activity against human LAPC4 cells expressing androgen receptor assessed as inhibition of cell proliferation at 1 uM supplemented with fresh medium containing compounds every 3 days for 7 days by MTS assay relative to control; assay type: functional; outline: as §2
PC-3 [12] = test: Antiproliferative activity against AR-deficient human PC3 cells assessed as reduction in cell proliferation at 0.1 uM measured after 3 days by MTS assay relative to control; assay type: functional; parameters: scale not given: the % may be the effect or the level left; outline: as §3
LAPC4 [13] = test: Antiproliferative activity against human LAPC4 cells expressing androgen receptor assessed as inhibition of cell proliferation at 0.5 uM supplemented with fresh medium containing compounds every 3 days for 7 days by MTS assay relative to control; assay type: functional; outline: as §2
LAPC4 [14] = test: Antiproliferative activity against human LAPC4 cells expressing androgen receptor assessed as inhibition of cell proliferation supplemented with fresh medium containing compounds every 3 days for 7 days by MTS assay; assay type: functional, cell-based; outline: as §2
PC-3 [15] = test: Antiproliferative activity against AR-deficient human PC3 cells assessed as reduction in cell proliferation at 0.5 uM measured after 3 days by MTS assay relative to control; assay type: functional; parameters: scale not given: the % may be the effect or the level left; outline: as §3
[16] = Plasma concentration in mouse at 25 mg/kg, sc administered as single dose measured after 3 hrs by LC-MS/MS analysis; assay type: ADME, organism-based
Outline: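 Female mice were fasted 8 h, then given a single 25 mg/kg subcutaneous dose in 0.1 mL of 0.4% aqueous methylcellulose with 8% DMSO. At 3 h, blood was taken by cardiac puncture into K-EDTA tubes (3 mice per group). Plasma was extracted and analysed by LC-MS/MS against a plasma calibration curve.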

inhibition [1] [%]	inhibition [5] [%]	inhibition [6] [%]	IC50 [7] [nM]	Stability [8]	concentration at 3 h [16] [ng/mL]	SMILES	Activity (LAPC4 [2]) [%]	Activity (LAPC4 [3]) [%]	Activity (LAPC4 [4]) [%]	inhibition (INH) (LAPC4 [9]) [%]	Activity (PC-3 [10]) [%]	inhibition (INH) (LAPC4 [11]) [%]	Activity (PC-3 [12]) [%]	inhibition (INH) (LAPC4 [13]) [%]	inhibition (LAPC4 [14])	Activity (PC-3 [15]) [%]
55	48	20				CC1CN(S(=O)(=O)c2ccccc2C(F)(F)F)C(C)CN1C[C@@]1(O)CC[C@@]2(C)[C@@H](CC[C@@H]3[C@@H]2CC[C@]2(C)[C@@H](O)[C@H](O)C[C@@H]32)C1 (some centres not stated)	90.8	54.1	43.8							
98	95	50				CC1CN(S(=O)(=O)c2ccccc2C(F)(F)F)C(C)CN1CC(O)c1ccc2c(c1)CC[C@@H]1[C@@H]2CC[C@]2(C)C(=O)CC[C@@H]12 (single isomer, unassigned; diastereomer A) [listing 1 of 2 here]										
42	30	10	2600	Stable		CC(=O)[C@H]1CC[C@H]2[C@@H]3CC[C@H]4C[C@@](O)(CN5CC(C)N(S(=O)(=O)c6ccccc6C(F)(F)F)CC5C)CC[C@]4(C)[C@H]3CC[C@]12C (some centres not stated)	45.9	26.4	27.1							
90	75	22	200	Stable		CC1CN(S(=O)(=O)c2ccccc2C(F)(F)F)C(C)CN1C[C@@]1(O)CC[C@@]2(C)[C@@H](CC[C@@H]3[C@@H]2CC[C@]2(C)C(=O)[C@H](F)C[C@@H]32)C1 (some centres not stated)	147.7	134.2	126.6							
			140			CC1CN(S(=O)(=O)c2ccccc2C(F)(F)F)C(C)CN1CC(O)c1ccc2c(c1)CC[C@@H]1[C@@H]2CC[C@]2(C)C(=O)CC[C@@H]12 (single isomer, unassigned; diastereomer A) [listing 2 of 2 here]	115	94.9	81.9							
80	60	0				CC1CN(S(=O)(=O)c2ccccc2C(F)(F)F)C(C)CN1C[C@@]1(O)CC[C@@]2(C)[C@@H](CC[C@@H]3[C@@H]2CC[C@]2(C)C(=O)[C@H](O)C[C@@H]32)C1 (some centres not stated)	114	83.1	69.3							
30	18	10				CO[C@H]1CC[C@H]2[C@@H]3CC[C@H]4C[C@@](O)(CN5CC(C)N(S(=O)(=O)c6ccccc6C(F)(F)F)CC5C)CC[C@]4(C)[C@H]3CC[C@]12C (some centres not stated)										
70	58	12				CC1CN(S(=O)(=O)c2ccccc2C(F)(F)F)C(C)CN1C[C@@]1(O)CC[C@@]2(C)[C@@H](CC[C@@H]3[C@@H]2CC[C@]2(C)[C@@H](O)[C@H](F)C[C@@H]32)C1 (some centres not stated)	153.6	149.7	142.4							
90	80	30	250			CC1CN(S(=O)(=O)c2ccccc2C(F)(F)F)C(C)CN1CC(F)c1ccc2c(c1)CC[C@@H]1[C@@H]2CC[C@]2(C)C(=O)CC[C@@H]12 (mixture of isomers)										

Continued, compound first:

SMILES	inhibition [1] [%]	inhibition [5] [%]	inhibition [6] [%]	IC50 [7] [nM]	Stability [8]	concentration at 3 h [16] [ng/mL]	Activity (LAPC4 [2]) [%]	Activity (LAPC4 [3]) [%]	Activity (LAPC4 [4]) [%]	inhibition (INH) (LAPC4 [9]) [%]	Activity (PC-3 [10]) [%]	inhibition (INH) (LAPC4 [11]) [%]	Activity (PC-3 [12]) [%]	inhibition (INH) (LAPC4 [13]) [%]	inhibition (LAPC4 [14])	Activity (PC-3 [15]) [%]
CC1CN(S(=O)(=O)c2ccccc2C(F)(F)F)C(C)CN1C[C@@]1(O)CC[C@@]2(C)[C@@H](CC[C@@H]3[C@@H]2CC[C@]2(C)/C(=N/O)CC[C@@H]32)C1 (some centres not stated)	90	80	40	220	Stable	94.7				-8	4	56	10	41	Dose-dependent effect	6
CC1CN(S(=O)(=O)c2ccccc2C(F)(F)F)C(C)CN1C[C@@]1(O)CC[C@H]2[C@@H](CC[C@@H]3[C@@H]2CC[C@]2(C)C(=O)CC[C@@H]32)C1 (some centres not stated)	94	82	20	220	Unstable		92.8	66.3	63.1							
CC1CN(S(=O)(=O)c2ccccc2C(F)(F)F)C(C)CN1C[C@@]1(O)CC[C@@]2(C)[C@@H](CC[C@@H]3[C@@H]2CC[C@@]2(C)[C@H]3CC[C@@]23CO3)C1 (some centres not stated)	20	10	5				92.6	61.2	49.3							
C#C[C@]1(O)CC[C@H]2[C@@H]3CC[C@H]4C[C@@](O)(CN5CC(C)N(S(=O)(=O)c6ccccc6C(F)(F)F)CC5C)CC[C@]4(C)[C@H]3CC[C@@]21C (some centres not stated)	40	30	5				130.9	95.8	81.2							
CC1CN(S(=O)(=O)c2ccccc2C(F)(F)F)C(C)CN1CC(O)c1ccc2c(c1)CC[C@@H]1[C@@H]2CC[C@]2(C)C(=O)CC[C@@H]12 (single isomer, unassigned; diastereomer B)	100	98	84												Dose-dependent effect	
CC1CN(S(=O)(=O)c2ccccc2C(F)(F)F)C(C)CN1C[C@@]1(O)CC[C@@]2(C)[C@@H](CC[C@@H]3[C@@H]2CC[C@]2(C)[C@@H](O)CC[C@@H]32)C1 (some centres not stated)	94	78	38	190			116.4	88.1	31.3							
